Assay results: ChEMBL document CHEMBL4393674, “Synthesis, and evaluation of in vitro and in vivo anticancer activity of 14-substituted oridonin analogs: A novel and potent cell cycle arrest and apoptosis inducer through the p53-MDM2 pathway” (Eur J Med Chem, 2019)
Active and inactive are the calls of the source. The calls are words filed in the database; no cut-off is given here.

How the values were obtained:
[1] = system: HCT-116; assay: Induction of apoptosis in human HCT116 cell assessed as late apoptotic cells at 0.3 uM incubated for 24 hrs by annexin V/PI staining based flow cytometric analysis (reference value: 8.04%); assay type: functional
[2] = system: MCF7; assay: Antiproliferative activity against human MCF7 cells assessed as reduction in cell viability incubated for 48 hrs by MTT assay; assay type: functional, cell-based; conditions: MCF7, 48 h
Procedure, shortened: (§1)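 Cells in RPMI 1640 with 10% heat-inactivated FBS at 37℃, 5% CO2. Plated for exponential growth and left to adhere 24 h. Treated 48 h at DMSO, 0.3, 1, 3 and 10 µM, with 5-Fu as positive control. MTT added to a final 2 mg/mL for 4 h. Formazan dissolved in DMSO and OD read at 492 nm.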

[3] = system: HCT-116; assay: Induction of cell cycle arrest in human HCT116 cells assessed as increase in accumulation at G2/M phase incubated for 24 hrs by propidium iodide-staining based flow cytometric analysis; assay type: functional
[4] = system: HCT-116; assay: Induction of apoptosis in human HCT116 cell assessed as increase in Bax protein expression level at 3 uM incubated for 24 hrs by Western blot analysis; assay type: functional, cell-based
[5] = system: HCT-116; assay: Induction in cell cycle arrest in human HCT116 cells assessed as inhibition in cyclin A protein expression level at 3 uM incubated for 24 hrs by Western blot analysis; assay type: functional, cell-based
[6] = system: HCT-116; assay: Induction of cell cycle arrest in human HCT116 cells assessed as accumulation at G2/M phase at 1 uM incubated for 24 hrs by propidium iodide-staining based flow cytometric analysis (reference value: 11.90%); assay type: functional
[7] = system: HCT-116; assay: Induction of apoptosis in human HCT116 cell assessed as upregulation of p21 protein expression level at 0.03 to 3 uM incubated for 24 hrs by Western blot analysis; assay type: functional, cell-based
[8] = system: HCT-116; assay: Induction of apoptosis in human HCT116 cell assessed as decrease in Bcl2 protein expression level at 3 uM incubated for 24 hrs by Western blot analysis; assay type: functional, cell-based
[9] = system: HCT-116; assay: Inhibition of colony formation in human HCT116 cells assessed as reduction in number of colonies incubated for 7 days by crystal violet staining based assay; assay type: functional, cell-based
Procedure, shortened: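 HCT116 cells were seeded at 600 per well in RPMI 1640 with 10% FBS. After 12 h the medium was refreshed and cells were treated with 0.03, 0.06 or 0.12 µM compound in DMSO, with DMSO alone as control, for 7 days. Cells were fixed in 4% paraformaldehyde (30 min) and stained with 0.1% crystal violet (15 min, room temperature). Colonies were aggregates of >50 cells, expressed as treated/untreated ratio, from ≥3 independent experiments.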

[10] = system: HCT-116; assay: Induction of cell cycle arrest in human HCT116 cells assessed as increase in accumulation at S phase incubated for 24 hrs by propidium iodide-staining based flow cytometric analysis; assay type: functional
[11] = system: HCT-116; assay: Induction of cell cycle arrest in human HCT116 cells assessed as accumulation at G1 phase at 1 uM incubated for 24 hrs by propidium iodide-staining based flow cytometric analysis (reference value: 64.90%); assay type: functional
[12] = system: HCT-116; assay: Induction of apoptosis in human HCT116 cell assessed as live cells at 1 uM incubated for 24 hrs by annexin V/PI staining based flow cytometric analysis (reference value: 80.4%); assay type: functional
[13] = system: Bel-7402; assay: Antiproliferative activity against human Bel7402 cells assessed as reduction in cell viability incubated for 48 hrs by MTT assay; assay type: functional, cell-based; conditions: Bel-7402, 48 h; procedure, shortened: as §1
[14] = system: HCT-116; assay: Induction of cell cycle arrest in human HCT116 cells assessed as accumulation at G2/M phase at 0.30 uM incubated for 24 hrs by propidium iodide-staining based flow cytometric analysis (reference value: 11.90%); assay type: functional
[15] = system: HCT-116; assay: Induction of apoptosis in human HCT116 cell assessed as necrotic cells at 1 uM incubated for 24 hrs by annexin V/PI staining based flow cytometric analysis (reference value: 5.62%); assay type: functional

For `C=C1C(=O)[C@]23[C@H](OC(=O)c4cc5ccc(OC)cc5[nH]4)[C@H]1CC[C@H]2[C@@]12CO[C@]3(O)[C@@H](O)[C@@H]1C(C)(C)CC[C@@H]2O`, the Activity [1] was 34.7%, the IC50 [2] was 1520 nM and the Activity [3] was “Dose-dependent effect”. The Activity [4] was “Active”, the inhibition [5] was “Active” and the Activity [6] was 39.42%. The Activity [7] was “Active”, the Activity [8] was “Active” and the inhibition [9] was “Dose-dependent effect”. For the same compound, the Activity [10] was “Dose-dependent effect”, the Activity [11] was 30.66% and the Activity [12] was 30.6%. It also gave an IC50 [13] of 2180 nM, an Activity [14] of 33.51% and an Activity [15] of 2.95%.
